Results pooled from the literature.
Matrix: plasma

Compound | system | setting | AUC(0-inf)
CONC(=O)c1cccc2c1cc(C)n2-c1nc2c(c(NCc3ccccc3)n1)CCCN2 | male Sprague-Dawley rat | oral, 10 mg/kg, single dose | 38.9 ng·h/mL
COc1ccc(N(Cc2csc(-c3ccccc3)n2)C(=O)CCCCCC(=O)NO)cc1 | female Sprague-Dawley rat | intravenous, 5 mg/kg | 30.7 ng·h/mL
Cc1nc(Nc2ncc(C(=O)Nc3c(C)cccc3Cl)s2)cc(N2CCN(CCO)CC2)n1 | male Sprague-Dawley rat | oral, 5 mg/kg, single dose | 0.199 µM·h
CCOc1c([C@H](C)n2nc(C)c3c(N)ncnc32)cc(Cl)c(F)c1[C@@H]1CNC(=O)C1 | male Sprague-Dawley rat | oral, 2 mg/kg, single dose | 4610 ng·h/mL
C[C@H]1Oc2cc(cnc2N)-c2c(nn(C)c2C#N)CN(C)C(=O)c2ccc(F)cc21 | Sprague-Dawley rat | intravenous, 1 mg/kg, single dose | 4470 ng·h/mL
C[C@@]12C[C@@]3(O)O[C@@H](O1)[C@]1(COC(=O)c4ccccc4)[C@H]3C[C@@]12O[C@@H]1O[C@H](CO)[C@@H](O)[C@H](O)[C@H]1O | male Sprague-Dawley rat | oral, 80 mg/kg | 4.33 ng·h/mL
Cn1c(=O)c2[nH]cnc2n(C)c1=O | male Sprague-Dawley rat | intravenous, 22.5 mg/kg | 59400 ng·h/mL
C[C@H]1[C@@H](O)O[C@@H]2O[C@@]3(C)CC[C@H]4[C@H](C)CC[C@@H]1[C@@]24OO3 | male Sprague-Dawley rat | oral, 10 mg/kg | 271 ng·h/mL
CNC(=O)c1cc(Oc2ccc(NC(=O)Nc3ccc(Cl)c(C(F)(F)F)c3)cc2)ccn1 | male Sprague-Dawley rat | oral, 100 mg/kg, single dose | 18400 ng·h/mL
O=C1CCC(N2Cc3cc(C4CCN(Cc5ccccc5)CC4)ccc3C2=O)C(=O)N1 (stereo not drawn) | male Sprague-Dawley rat | oral, 3 mg/kg | 349 ng·h/mL
COc1nc(-c2cccc(-c3ccccc3)c2C)ccc1CNCCNC(=O)CCCCCCCCCCC(=O)N1CCN(CCNC(=O)c2cc3c(=O)n4cccc(C)c4nc3n(CCc3cccs3)c2=N)CC1 | male Sprague-Dawley rat | oral, 40 mg/kg | 305 ng·h/mL
COc1cc(-c2cc(C(C)=O)n3ccccc23)c(OC)cc1Cn1ccnc1 | male Sprague-Dawley rat | oral, 5 mg/kg | 2160 ng·h/mL
COc1ccc(-c2coc3cc(O)cc(O)c3c2=O)cc1 | rat | intravenous, 2 mg/kg | 683 ng·h/mL
C1=C/COCc2cc(ccc2OCCN2CCCC2)Nc2nccc(n2)-c2cccc(c2)COC/1 | male Sprague-Dawley rat | oral, 36 mg/kg | 3320 ng·h/mL
C=CC(=O)N1CCC([C@@H]2CCNc3c(C(N)=O)c(-c4ccc(Oc5ccccc5)cc4)nn32)CC1 | Sprague-Dawley rat | oral, 16 mg/kg | 1460 ng·h/mL
